Active and inactive are the calls of the source. No cut-off for these calls is given here.

A word on the inhibition: it is the share of the control response that was lost under treatment.

Holding throughout (assay type): functional
For assay [1], the species on record is Homo sapiens. Nature of the assay: Immunosuppressive activity against human peripheral mononuclear cells assessed as inhibition of LPS-stimulated IL4 production at 10 ug/mL. In a few lines:
(§1)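 Whole blood from healthy human volunteers was used as the cell source for the immunosuppression screen. Other details follow a previously published method.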

Assay [2] is filed under the species Homo sapiens. Nature of the assay: Immunosuppressive activity against human peripheral mononuclear cells assessed as inhibition of LPS-stimulated IL2 production at 10 ug/mL. In short, it runs like this:
as §1

Assay [3] is filed under the species Homo sapiens. Nature of the assay: Immunosuppressive activity against human peripheral mononuclear cells assessed as inhibition of LPS-stimulated IFN-gamma production at 10 ug/mL. In a few lines:
as §1

Assay [4] is described as follows: Immunosuppressive activity against human peripheral mononuclear cells assessed as inhibition of LPS-stimulated IL4 production at 3 ug/mL. In short, it runs like this: as §1
Assay [5] in a line: Immunosuppressive activity against human peripheral mononuclear cells assessed as inhibition of LPS-stimulated IL2 production at 3 ug/mL. In short, it runs like this: as §1
The nature of assay [6]: Immunosuppressive activity against human peripheral mononuclear cells assessed as inhibition of LPS-stimulated IFN-gamma production at 3 ug/mL. In short, it runs like this:
as §1

Assay [7] is described as follows: Immunosuppressive activity against human peripheral mononuclear cells assessed as inhibition of LPS-stimulated IL4 production at 0.3 ug/mL. In a few lines:
as §1

Assay [8] is described as follows: Immunosuppressive activity against human peripheral mononuclear cells assessed as inhibition of LPS-stimulated IL2 production at 0.3 ug/mL. In a few lines: as §1
Assay [9] in a line: Immunosuppressive activity against human peripheral mononuclear cells assessed as inhibition of LPS-stimulated IFN-gamma production at 0.3 ug/mL. In a few lines: as §1

As for `C/C(=C\Cc1cc(C(=O)O)ccc1O)CCC(O)[C@]1(C)CC[C@H](C(C)(C)O)O1` (stereo not given in full), the result in the assay filed under Homo sapiens [1], in the assay filed under Homo sapiens [2] and in the assay filed under Homo sapiens [3] was inactive.

In the case of `CC(C)=CCCC(C)(O)C(O)CC/C(C)=C/Cc1cc(C(=O)O)ccc1O` (stereo not given), the result in the assay filed under Homo sapiens [1], in the assay filed under Homo sapiens [2] and in the assay listed under Homo sapiens [3] was inactive.

On to `C/C(=C\Cc1cc(C(=O)O)ccc1O)CC/C=C(\C)CCC(O)C(C)(C)O` (racemic), for which the result in the assay filed under Homo sapiens [1], in the assay listed under Homo sapiens [2] and in the assay filed under Homo sapiens [3] was inactive.

`CC(C)=CCC/C(C)=C/CC[C@@]1(C)Oc2ccc(C(=O)O)cc2C[C@H]1O` (racemic) [KUHISTANOL D]: the inhibition at 3 µg/mL in [4] came out at 70.3%; in assay [5], 77.3%; in [6] it was 61.8%.

Turning to `C[C@]12C=CC(=O)C=C1CC[C@@H]1[C@@H]2[C@@H](O)C[C@@]2(C)[C@H]1CC[C@]2(O)C(=O)CO` [PREDNISOLONE], the values for the inhibition at 0.3 µg/mL in assay [7], in assay [8] and in [9] were 55.3%, 65.6% and 60.2%, respectively.

For the origin of these results see ChEMBL document CHEMBL1155695, “Prenylated benzoic acid derivatives from Ferula kuhistanica” (2000).
